Results on five compounds are retold here after ChEMBL document CHEMBL1134174, “Anti-Helicobacter pylori agents endowed with H2-antagonist properties” (2001).

What all share (assay type): functional
Test [1] relates to Helicobacter pylori. Briefly: Inhibitory activity was determined against NCTC-11637 strain of Helicobacter pylori.
The subject of test [2] is Helicobacter pylori. The test is described as follows: Minimal concentration needed to inhibit 90% of Helicobacter pylori strain. The procedure, abridged:
(§1)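 Agar dilution MICs on 20 clinical H. pylori strains, two metronidazole resistant, in Columbia agar with horse serum and yeast extract. DMSO solutions diluted twofold serially in agar. Inocula at 0.5 McFarland in Wilkins Chalgren broth, incubated 37 C for 72 h, 10% CO2, microaerobic. MIC50/MIC90 taken as the lowest concentration inhibiting 50% or 90% of strains.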

In test [3] the test system is Helicobacter pylori. Briefly: Inhibitory activity was determined against 102R strain of Helicobacter pylori.
Test [4] deals with Helicobacter pylori. The test is described as follows: Minimal concentration needed to inhibit 50% of Helicobacter pylori strain. In a few lines:
as §1

Test [5] deals with Helicobacter pylori. Briefly: Minimal concentration needed to inhibit Helicobacter pylori strain.
The test system of test [6] is Helicobacter pylori. Briefly: Minimal concentration needed to inhibitH. pylori strain.

Each structure is given as a SMILES string. ≈ marks a conversion by molar mass, not a printed value.

One may read the MIC as the lowest concentration that inhibits growth of the organism. As usually defined, the MIC90 is the lowest concentration that inhibits either 90% of growth or 90% of the strains tested, depending on the study. As usually defined, the MIC50 is the lowest concentration that inhibits either 50% of growth or 50% of the strains tested, depending on the study. Low values mean higher susceptibility, high ones lower susceptibility. Regarding `N#C/N=[N+](\[O-])c1ccc(C(=O)NCC/N=C(\NC#N)NCCCOc2cccc(CN3CCCCC3)c2)cc1`, the minimal inhibitory concentration (MIC) in the test on Helicobacter pylori [1] was 16 µg/mL (≈ 30.1 µM); in the test with Helicobacter pylori [3], 8 µg/mL (≈ 15 µM); against Helicobacter pylori [5] it was 0.25 µg/mL (≈ 0.47 µM). Besides, the MIC90 in the test with Helicobacter pylori [2] stood at 16 µg/mL (≈ 30.1 µM). Also, in the test on Helicobacter pylori [4], the MIC50 turned out to be 8 µg/mL (≈ 15 µM).

`N#C/N=[N+](\[O-])c1ccc(C(=O)NCCCC/N=C(\NC#N)NCCCOc2cccc(CN3CCCCC3)c2)cc1`: the minimum inhibitory concentration (MIC) in the test with Helicobacter pylori [6] was found to be 0.25 µg/mL (≈ 0.447 µM); against Helicobacter pylori [1] it was 4 µg/mL (≈ 7.15 µM); against Helicobacter pylori [3] it was 8 µg/mL (≈ 14.3 µM). This compound also came in with an MIC90 with Helicobacter pylori [2] of 4 µg/mL (≈ 7.15 µM). Moreover, in the test with Helicobacter pylori [4], the MIC50 was determined as 2 µg/mL (≈ 3.57 µM).

With `Cc1ncc([N+](=O)[O-])n1CCO` [METRONIDAZOLE], the values for the minimal inhibitory concentration (MIC) against Helicobacter pylori [6], in the test on Helicobacter pylori [1] and against Helicobacter pylori [3] were 0.031 µg/mL (≈ 0.181 µM), 16 µg/mL (≈ 93.5 µM) and 8 µg/mL (≈ 46.7 µM), respectively. This compound also registered an MIC90 against Helicobacter pylori [2] of 8 µg/mL (≈ 46.7 µM). The compound also showed an MIC50 against Helicobacter pylori [4] of 0.25 µg/mL (≈ 1.46 µM).

`N#C/N=[N+](\[O-])c1ccc(C(=O)O)cc1`: the MIC in the test with Helicobacter pylori [6] is < 0.0039 µg/mL; in the test with Helicobacter pylori [1], 0.0078 µg/mL (≈ 0.0408 µM); in the test on Helicobacter pylori [3], 0.031 µg/mL (≈ 0.162 µM). Also, the MIC90 against Helicobacter pylori [2] worked out at 0.031 µg/mL (≈ 0.162 µM). In addition, the MIC50 with Helicobacter pylori [4] is 0.016 µg/mL (≈ 0.0837 µM).

In the case of `N#C/N=[N+](\[O-])c1ccc(C(=O)NCCCCCC/N=C(\NC#N)NCCCOc2cccc(CN3CCCCC3)c2)cc1`, the MIC amounted to 0.25 µg/mL (≈ 0.425 µM) in the test with Helicobacter pylori [6], 1 µg/mL (≈ 1.7 µM) against Helicobacter pylori [1] and 2 µg/mL (≈ 3.4 µM) against Helicobacter pylori [3]. For the same compound, in the test with Helicobacter pylori [2], the MIC90 was 2 µg/mL (≈ 3.4 µM). Further, the MIC50 in the test on Helicobacter pylori [4] is 1 µg/mL (≈ 1.7 µM).
